Data on 28 compounds can be found in ChEMBL document CHEMBL4622832, “Synthesis, biological evaluation and molecular modeling study of 2-amino-3,5-disubstituted-pyrazines as Aurora kinases inhibitors” (Bioorg Med Chem, 2020).

For assay [1], the system named is LoVo. The assay can be described thus: Antiproliferative activity against human LoVo cells assessed as cell growth inhibition after 72 hrs by MTT assay. The class given is functional, cell-based. The method, boiled down:
(§1)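 Cells seeded at 5 × 10^3 cells/well in medium with 10% FBS for 24 h at 37 °C, 5% CO2. Compounds diluted in culture medium to various concentrations, 72 h exposure. MTT (5 mg/mL stock in serum-free medium) for 4 h, formazan dissolved in DMSO, absorbance at 490 nm. IC50 from log plot of percent of control versus concentration; triplicate.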
In general terms: Tetrazolium dyes change colour on reduction, which living cells bring about.

Assay [2] has as its system U-87 MG. The assay can be described thus: Antiproliferative activity against human U87 cells assessed as cell growth inhibition after 72 hrs by MTT assay. The class given is functional, cell-based, U-87MG ATCC. The method, boiled down: as §1
The subject of assay [3] is HepG2. The assay can be described thus: Antiproliferative activity against human HepG2 cells assessed as cell growth inhibition after 72 hrs by MTT assay. The format is functional, cell-based. To be noted: HepG2, 72 h. A digest of the protocol:
as §1

Assay [4] deals with HeLa. Description: Antiproliferative activity against human HeLa cells assessed as cell growth inhibition after 72 hrs by MTT assay. The class given is functional, cell-based. The method, boiled down:
as §1

Assay [5] deals with T1, Aurora kinase B (Homo sapiens, UniProt Q96GD4). Description: Inhibition of Aurora kinase B (unknown origin) incubated for 30 mins by Kinase Glo luminescent assay. In general terms: Kinase-Glo reads ATP consumption through a luciferase reaction.
Assay [6] deals with T2, Aurora kinase A (Homo sapiens, UniProt O14965).
T2 sequence (O14965 whole entry): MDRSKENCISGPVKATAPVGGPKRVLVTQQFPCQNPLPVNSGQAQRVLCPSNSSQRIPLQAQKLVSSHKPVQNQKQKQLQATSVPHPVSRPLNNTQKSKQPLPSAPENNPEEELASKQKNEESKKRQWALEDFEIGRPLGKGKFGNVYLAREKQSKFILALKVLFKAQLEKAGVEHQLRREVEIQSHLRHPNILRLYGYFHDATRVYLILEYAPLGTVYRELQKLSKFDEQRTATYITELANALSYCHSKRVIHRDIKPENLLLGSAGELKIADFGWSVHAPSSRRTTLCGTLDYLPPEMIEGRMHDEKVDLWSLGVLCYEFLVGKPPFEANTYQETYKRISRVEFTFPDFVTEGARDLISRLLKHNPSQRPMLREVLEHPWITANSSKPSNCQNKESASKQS
The assay can be described thus: Inhibition of Aurora kinase A (unknown origin) incubated for 30 mins by Kinase Glo luminescent assay.

Assay [7] has as its system HeLa. The assay can be described thus: Induction of cell cycle arrest in human HeLa cells assessed as accumulation in G2/M phase after 24 hrs by propidium iodide staining-based flow cytometric analysis. The class given is functional. On the technique in general: In flow cytometry, cells or beads pass a laser one at a time.
Assay [8] deals with T1, Aurora kinase B. The assay can be described thus: Inhibition of Aurora kinase B in human HeLa cells assessed as reduction in phosphorylation at Thr232 residue incubated for 24 hrs by western blot analysis. The format is cell-based. A digest of the protocol: (§2)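 HeLa cells treated 24 h at 0, 1, 5 or 10 µM. Lysates quantified by BCA; 20–30 µg protein run on 12% SDS-PAGE, transferred to PVDF. Blocked 2 h in 5% milk/TBST. Primary antibodies (1:500–1:1000) overnight at 4 °C against p-Aurora A Thr288, p-Aurora B Thr232, total Aurora A/B, cyclin B1 and cdc2. Secondary at 1:5000–1:10,000; β-actin loading control.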

Assay [9] concerns HeLa. Description: Induction of cell cycle arrest in human HeLa cells assessed as accumulation in G2/M phase at 1 uM after 24 hrs by propidium iodide staining-based flow cytometric analysis (reference value: 10.5%). The format is functional.
Assay [10] concerns the target T3, Aurora kinase A (Homo sapiens) (UniProt O14965).
T3 sequence (whole entry): T2 sequence (O14965 whole entry)
Description: Inhibition of Aurora kinase A in human HeLa cells assessed as reduction in phosphorylation at Thr288 residue incubated for 24 hrs by western blot analysis. The format is cell-based. The method, boiled down: as §2

Assay [11] relates to HeLa. Description: Induction of cell cycle arrest in human HeLa cells assessed as accumulation in G2/M phase at 5 uM after 24 hrs by propidium iodide staining-based flow cytometric analysis (reference value: 10.5%). The class given is functional.
For assay [12], the system named is HeLa. The assay can be described thus: Induction of cell cycle arrest in human HeLa cells assessed as decrease in cyclin B1 expression level at 1 to 10 uM incubated for 24 hrs by Western blot analysis. The class given is functional, cell-based. A digest of the protocol: as §2
Assay [13] has as its system HeLa. The assay can be described thus: Induction of cell cycle arrest in human HeLa cells assessed as accumulation in G2/M phase at 10 uM after 24 hrs by propidium iodide staining-based flow cytometric analysis (reference value: 10.5%). The format is functional.
The subject of assay [14] is HeLa. Description: Induction of cell cycle arrest in human HeLa cells assessed as decrease in cdc2 expression level at 1 to 10 uM incubated for 24 hrs by Western blot analysis. The class given is functional, cell-based. The method, boiled down: as §2
For assay [15], the target named is T1, Aurora kinase B. The assay can be described thus: Inhibition of Aurora B in human B-NHL cells assessed as inhibition of histone H3 phosphorylation on Ser10 by immunoblotting analysis. The format is cell-based.

Activity calls are given as the source filed them. The rule behind the calls is not given here.

The IC50 is the concentration needed to halve the response being measured.

T1 sequence (Q96GD4 whole entry): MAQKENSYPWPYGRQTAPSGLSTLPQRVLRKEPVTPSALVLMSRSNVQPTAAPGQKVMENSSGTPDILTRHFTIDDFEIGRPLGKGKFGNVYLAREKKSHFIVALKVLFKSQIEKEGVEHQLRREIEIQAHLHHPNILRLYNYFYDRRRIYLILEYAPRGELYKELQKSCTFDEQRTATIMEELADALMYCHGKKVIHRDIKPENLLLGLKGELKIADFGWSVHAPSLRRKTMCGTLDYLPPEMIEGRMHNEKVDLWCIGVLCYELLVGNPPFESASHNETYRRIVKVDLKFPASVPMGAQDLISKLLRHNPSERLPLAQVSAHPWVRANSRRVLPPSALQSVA

On to `Cn1cc(-c2cnc(N)c(Oc3ccc(C(=O)Nc4cccc(Cl)n4)cc3)n2)cn1`, for which the IC50 is 48.6 µM in assay [1], 54.8 µM in assay [2], 44.2 µM in assay [3] and 38.2 µM in [4].
For the compound `Cc1noc(C)c1-c1cnc(N)c(Oc2ccc(C(=O)Nc3ccc(Cl)cc3)cc2)n1`, the IC50 in assay [1] came out at 1.92 µM; in assay [2], 15.5 µM; in assay [5], 0.26 µM; in [6] it was 0.458 µM; in assay [3] it was 14.4 µM; in assay [4], 2.23 µM.
For `Cc1noc(C)c1-c1cnc(N)c(Oc2ccc(C(=O)NC3CCCC3)cc2)n1`, the IC50 in assay [1] was determined as 25.2 µM; in assay [2], 57.6 µM; in [3] it was 12.8 µM; in assay [4] it was 9.97 µM.
`Cc1noc(C)c1-c1cnc(N)c(Oc2ccc(C(=O)Nc3cccc(Cl)c3)cc2)n1`: the IC50 amounted to 1.64 µM in assay [1]; 11.5 µM in assay [2]; 0.152 µM in assay [5]; 0.09 µM in assay [6]; 7.3 µM in assay [3]; 1.34 µM in assay [4]. The Activity entry in assay [7] is “Dose-dependent effect”; in assay [9] it was 21%; in assay [11], 30.1%; in assay [13] it was 34.9%. Also, the inhibition entry in assay [8] and in assay [10] was “Dose-dependent effect” each time. For the same compound, the outcome in [12] and in [14] was Active.
Regarding `Cn1cc(-c2cnc(N)c(Oc3ccc(C(=O)Nc4ccc(Cl)cn4)cc3)n2)cn1`, the IC50 turned out to be 6.16 µM in [1], 22.2 µM in [2], 24.2 µM in assay [3] and 21.5 µM in assay [4].
`Cc1noc(C)c1-c1cnc(N)c(Oc2ccc(C(=O)Nc3ccccc3Cl)cc2)n1`: the IC50 was above 100 µM in [1], 60.5 µM in [2], above 100 µM in assay [3] and 81.3 µM in [4].
Regarding `Cc1noc(C)c1-c1cnc(N)c(Oc2ccc(C(=O)Nc3cc(Cl)ccn3)cc2)n1`, the IC50 in assay [1] is above 100 µM; in assay [2], 70.8 µM; in assay [3], above 100 µM; in [4] it was 37.9 µM.
For `Cc1noc(C)c1-c1cnc(N)c(Oc2ccc(C(=O)N3CCN(C)CC3)cc2)n1`, the IC50 came to 7.69 µM in assay [1]; 21.5 µM in assay [2]; 0.189 µM in [5]; 0.143 µM in [6]; 17.6 µM in assay [3]; 8.03 µM in [4].
With `Cc1noc(C)c1-c1cnc(N)c(Sc2ccc(C(=O)Nc3ccc(Cl)cc3)cc2)n1`, the IC50 is 49.2 µM in [1], above 100 µM in assay [2], 45.2 µM in assay [3] and 38.4 µM in [4].
Regarding `Cc1noc(C)c1-c1cnc(N)c(Oc2ccc(C(=O)NC3CCCCC3)cc2)n1`, the IC50 in assay [1] came out at 21.6 µM; in [2], 40.4 µM; in assay [5], 0.32 µM; in [6], 0.23 µM; in [3], 5.42 µM; in [4], 26.1 µM.
As to `Cc1noc(C)c1-c1cnc(N)c(Oc2ccc(C(=O)Nc3ncccc3Cl)cc2)n1`, the IC50 amounted to 14.8 µM in assay [1], 45.6 µM in assay [2], 27.2 µM in assay [3] and 31.9 µM in assay [4].
With `Cn1cc(-c2cnc(N)c(Sc3ccc(C(=O)Nc4ccc(Cl)cc4)cc3)n2)cn1`, the IC50 in assay [1] is above 100 µM; in assay [2], above 100 µM; in [3] it was above 100 µM; in [4], 42.7 µM.
Consider `Cn1cc(-c2cnc(N)c(NCc3ccc(C(=O)Nc4ccc(Cl)cc4)cc3)n2)cn1`, for which the IC50 in assay [1] is 43.6 µM; in assay [2], above 100 µM; in assay [3] it was 20.1 µM; in [4] it was 42.1 µM.
The matching figures for `Cc1noc(C)c1-c1cnc(N)c(Oc2ccc(C(=O)NC3CC3)cc2)n1`: above 100 µM, 43.3 µM, 43.2 µM and 17.8 µM.
With `Cn1cc(-c2cnc(N)c(Oc3ccc(C(=O)Nc4cccc(Cl)c4)cc3)n2)cn1`, the IC50 was 24.5 µM in assay [1]; 21.7 µM in assay [2]; 0.272 µM in [5]; 0.658 µM in assay [6]; 21.2 µM in assay [3]; 4.46 µM in assay [4].
As to `Cn1cc(-c2cnc(N)c(Oc3ccc(C(=O)Nc4ccccc4Cl)cc3)n2)cn1`, the IC50 in [1] turned out to be 41.4 µM; in assay [2] it was 44.8 µM; in assay [3] it was 66.9 µM; in assay [4], 73 µM.
In the case of `Cc1noc(C)c1-c1cnc(N)c(Oc2ccc(C(=O)Nc3cccc(Cl)n3)cc2)n1`, the IC50 turned out to be 39.3 µM in [1], 64.1 µM in assay [2], 35.7 µM in [3] and 25.5 µM in assay [4].
As for `Cc1noc(C)c1-c1cnc(N)c(NCc2ccc(C(=O)Nc3ccc(Cl)cc3)cc2)n1`, the IC50 in [1], in [2], in [3] and in assay [4] was above 100 µM each time.
In the case of `Cn1cc(-c2cnc(N)c(Oc3ccc(C(=O)Nc4ncccc4Cl)cc3)n2)cn1`, the IC50 in [1] is 16.5 µM; in assay [2], 37.6 µM; in assay [3], 21.7 µM; in [4] it was 36.1 µM.
For the compound `Cn1cc(-c2cnc(N)c(Oc3ccc(C(=O)Nc4ccc(Cl)cc4)cc3)n2)cn1`, the IC50 in [1] came out at 3.08 µM; in [2], 35.8 µM; in assay [5], 0.175 µM; in assay [6], 0.19 µM; in [3], 11.9 µM; in assay [4] it was 3.44 µM.
Regarding `Cn1cc(-c2cnc(N)c(Oc3ccc(C(=O)Nc4ccccc4)cc3)n2)cn1`, the 50% inhibitory concentration (IC50) in assay [1] came out at 9.21 µM; in [2], 17.7 µM; in assay [5], 0.164 µM; in assay [6], 0.22 µM; in assay [3], 11.6 µM; in assay [4], 12.3 µM.
Regarding `Cc1cc(Nc2cc(N3CCN(C)CC3)nc(Sc3ccc(NC(=O)C4CC4)cc3)n2)n[nH]1` [TOZASERTIB], the half-maximal inhibitory concentration (IC50) in assay [1] was 13.6 µM; in assay [2], 14.5 µM; in [3], 12.8 µM; in assay [4], 9.5 µM. Further, in assay [13], the Activity is 36%.
As to `Cc1noc(C)c1-c1cnc(N)c(Oc2ccc(C(=O)Nc3ccccc3)cc2)n1`, the 50% inhibitory concentration (IC50) stood at 5.74 µM in [1]; 26.6 µM in assay [2]; 0.538 µM in assay [5]; 0.22 µM in assay [6]; 11.8 µM in assay [3]; 10.5 µM in [4].
Regarding `Cc1noc(C)c1-c1cnc(N)c(Oc2ccc(C(=O)Nc3ccc(Cl)cn3)cc2)n1`, the IC50 in assay [1] turned out to be 9.18 µM; in assay [2], 45.6 µM; in [3] it was 35.6 µM; in [4] it was 19.2 µM.
As to `Cn1cc(-c2cnc(N)c(Oc3ccc(C(=O)Nc4cc(Cl)ccn4)cc3)n2)cn1`, the IC50 in [1] was 26.6 µM; in assay [2], 47.9 µM; in assay [3], above 100 µM; in [4], 40.8 µM.
As to `CCCNC(=O)c1ccc(Oc2nc(-c3c(C)noc3C)cnc2N)cc1`, the IC50 was found to be 17.5 µM in assay [1], 47.8 µM in [2], 6.88 µM in assay [3] and 32.1 µM in assay [4].
On to `O=C(Nc1c[nH]nc1-c1nc2ccc(CN3CCOCC3)cc2[nH]1)NC1CC1` [AT-9283], for which the IC50 in assay [15] came out at 0.03 µM.
Consider `Cc1noc(C)c1-c1cnc(N)c(Oc2ccc(C(=O)N3CCOCC3)cc2)n1`, for which the 50% inhibitory concentration (IC50) came to 10.2 µM in [1]; 27.2 µM in assay [2]; 0.36 µM in [5]; 0.172 µM in [6]; 15.4 µM in assay [3]; 14.1 µM in [4].
